MT1-MMP act inh = MT1-MMP (human) activation inhibition; P50281; HT1080 RFP-PRO-GFP cells, GFP/RFP ratio fluorescence, overnight; percent of plate control window, DMSO zero; GFP/RFP ratio change, % at 20 µM; 0.061% of 360,000 active; AID 651647;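 active = GFP/RFP ratio change of at least 30% with cell ATP level not reduced by more than half and red fluorescence within 50% of control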
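Assay system – RFP-PRO-GFP reporter HT1080 cells · Compound dosing – single dose of 20 µM compound, 1% DMSO final · Incubation – overnight compound exposure at 37 °C · Measure – GFP/RFP fluorescence ratio · Benchmarks – DMSO wells and RFP-L50D-GFP cells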
FAS-TE inh = inhibitors of human fatty acid synthase thioesterase domain | P49327 | recombinant FAS-TE, OMFH fluorogenic substrate, fluorescence endpoint | inhibition, % at 15 µM | 0.67% of 360,000 active;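 active = compounds whose normalised, plate-corrected inhibition of enzyme fluorescence in the single-dose primary screen is 50% or more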
DAGLB inh = blocks human DAGLB lipase activity. Q8NCG7. HEK293T DAGLB membrane lysate, EnzChek fluorogenic substrate. inhibition, % at 5.17 µM. 0.059% of 340,000 active. AID 504411; in the data active = inhibition above about 34%
Target sequence (Q8NCG7 whole entry, looked up): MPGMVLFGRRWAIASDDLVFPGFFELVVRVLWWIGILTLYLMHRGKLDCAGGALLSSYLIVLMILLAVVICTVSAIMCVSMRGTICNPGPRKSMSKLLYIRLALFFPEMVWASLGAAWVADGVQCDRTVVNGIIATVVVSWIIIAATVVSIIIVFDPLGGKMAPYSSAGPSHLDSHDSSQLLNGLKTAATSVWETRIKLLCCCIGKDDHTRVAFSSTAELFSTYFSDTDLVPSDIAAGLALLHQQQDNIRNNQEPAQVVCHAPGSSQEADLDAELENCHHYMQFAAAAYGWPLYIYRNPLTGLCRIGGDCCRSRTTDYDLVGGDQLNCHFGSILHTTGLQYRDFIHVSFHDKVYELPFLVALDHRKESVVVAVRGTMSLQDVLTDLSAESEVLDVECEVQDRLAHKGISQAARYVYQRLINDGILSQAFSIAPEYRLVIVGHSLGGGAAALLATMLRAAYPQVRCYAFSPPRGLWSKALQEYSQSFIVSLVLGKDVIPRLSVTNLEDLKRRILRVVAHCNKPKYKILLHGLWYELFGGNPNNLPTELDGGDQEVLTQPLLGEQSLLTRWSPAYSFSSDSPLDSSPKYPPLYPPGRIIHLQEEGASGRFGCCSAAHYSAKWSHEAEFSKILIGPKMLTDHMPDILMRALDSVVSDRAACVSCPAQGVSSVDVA
hiPSC survival = increases survival of single human iPS cells | 0.044% of 360,000 active | survival enhancement, % at 20 µM | hiPSC single-cell survival, ATPlite luminescence; 100% = ROCK inhibitor wells, 0% = DMSO | AID 602274; in the data active = survival enhancement above about 18%;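 also: cells exposed to compounds for 16 hours before the ATP read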
SKN-1 inh = C. elegans SKN-1 inhibition; C. elegans VP596 Pgst-4::GFP/RFP ratio, acrylamide-induced, 24 h; inhibition, % at 21.8 µM; 0.49% of 360,000 active; AID 624304;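 active = interference check ratio from 0.5 to 1.5 plus GFP to RFP signal ratio inhibition reaching or exceeding a fixed threshold, cut at about 30% in these data, passing the limit was not always enough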
FAS-TE inh conf = FAS thioesterase (human) inhibition, confirmation; shares compounds with FAS-TE inh; 45% of 2,300 active; recombinant FAS-TE, OMFH fluorogenic substrate, fluorescence; inhibition, % at 15 µM;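 active = compounds inhibiting the enzyme by at least 50% at 15 µM in any one of the replicates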
Of the large screens only hits and unclear results are named; the others gave an inactive call (follow-up assays come after a bar, where shown). The list is not random: actives were taken first. Their share in the collection is about 1.3%.

O=C(Nc1ccccc1Cl)C(Cl)C(=O)c1ccccc1 (centres undefined)	none
COc1ccc(C(=O)Nc2cc([N+](=O)[O-])ccc2N2CCCC2)cc1	FAS-TE inh 58 | FAS-TE inh conf 52
CC[C@]12c3[nH]c4ccccc4c3CCN1C(=O)C(CC(=O)NCCC1=CCCCC1)C[C@@H]2C(=O)N1CCN(C(=O)c2ccco2)CC1 (some centres undefined)	none
COc1cc(CNc2ncnc3c2ncn3[C@H]2CN(Cc3cccc4ccccc34)C[C@@H](CO)O2)cc(OC)c1OC	none (no result: DAGLB inh)
OC(c1ccccc1)(c1nc(-c2ccccc2)cs1)C(F)(F)F (centres undefined)	none (no result: DAGLB inh)
Cc1ccc(N2C(=N)/C(=C3/Nc4ccccc4S3)C(c3ccccc3)C2=O)cc1 (centres undefined)	FAS-TE inh 63 | FAS-TE inh conf inactive
CC(C)(C)c1ccc(OC(=O)Nc2ccc(O)c(C(=O)O)c2)cc1	FAS-TE inh 50 | FAS-TE inh conf 63
O=c1c2ccccc2nc(SCc2ccc([N+](=O)[O-])cc2)n1CCCO	FAS-TE inh 68 | FAS-TE inh conf 50
CCCCC(=O)Nc1ccccc1C(=O)OCC(=O)c1ccc2c(c1)OCCO2	FAS-TE inh 56.5 | FAS-TE inh conf inactive
C(=NNc1ccc2ccccc2n1)c1ccccn1	none (no result: DAGLB inh)
CCCCN1C(=O)C(CC(=O)NC2CC2)CC(C(=O)N2CCOCC2)=C1C (centres undefined)	none
O=C(Nc1ccc2c(c1)OCCO2)C1c2ccccc2OCC(=O)N1Cc1cccnc1 (centres undefined)	none (no result: DAGLB inh)
O=C(OCc1ccccc1)C1=NNC2C(=O)N(Cc3ccccc3)C(=O)C12 (centres undefined)	none
COC(=O)c1ccccc1NC(=S)N(Cc1ccc2c(c1)OCO2)Cc1cc2ccc(C)cc2[nH]c1=O	FAS-TE inh 79 | FAS-TE inh conf inactive
COc1cc2oc(=O)cc(CN3CCN(C(C)=O)CC3)c2cc1Cl	none (no result: DAGLB inh)
CCOC(=O)C1(C)CCCN(C(=O)c2cc(F)ccc2C)C1 (centres undefined)	none (no result: DAGLB inh)
O=c1c2c3c(sc2nc(NCCO)n1CCc1ccccc1)CCCCC3	FAS-TE inh 50 | FAS-TE inh conf inactive
Cc1ccc(N2C(=O)C(F)(F)C2c2ccccc2)cc1 (centres undefined)	none
C[C@@]12C(=O)Nc3ccc(Br)cc3C(=O)N1[C@H]1c3ccccc3OC[C@@H]1[C@@H]2c1ccccc1	FAS-TE inh 87.9 | FAS-TE inh conf inactive
CCc1nnc(/N=C/c2c(O)n(-c3ccc(Cl)cn3)c(=O)c3ccccc23)s1	none
CC(C)(C)OC(=O)C[C@@H]1C/C=C\C[C@H](CC(=O)N[C@@H](CO)Cc2ccccc2)C(=O)N[C@H](C(C)(C)C)COC1=O	none
CC1=C(C(=O)Nc2nc3ccccc3s2)C(c2ccco2)C(C#N)=C(SCC(=O)NC2CCCCC2)N1 (centres undefined)	FAS-TE inh 77 | FAS-TE inh conf inactive
O=C(CC(C(=O)O)c1ccc(Cl)cc1)c1ccc(Cl)c(Cl)c1 (centres undefined)	FAS-TE inh 80 | FAS-TE inh conf 81
Cc1ccc(NC(=O)C2(c3ccc([N+](=O)[O-])cc3)CCCC2)cc1	FAS-TE inh 60 | FAS-TE inh conf 51
O=C(Nc1cccc(C(=O)O)c1)/C(=C\c1cccc([N+](=O)[O-])c1)NC(=O)c1ccc(Br)cc1	FAS-TE inh 69.2 | FAS-TE inh conf 75.4
O=C(CCNC(=O)c1ccc([N+](=O)[O-])cc1)NC1CCCCCC1	FAS-TE inh 63 | FAS-TE inh conf 70
C[C@@H]1CCCCO[C@H](CN(C)S(=O)(=O)c2ccc(F)cc2)[C@@H](C)CN([C@H](C)CO)C(=O)c2cc(NC(=O)Nc3ccc(C(F)(F)F)cc3)ccc2O1	FAS-TE inh 74 | FAS-TE inh conf inactive
Cc1ccc(S(=O)(=O)N2[C@@H](c3ccc(C(C)(C)C)cc3)C(C(=O)O)=CC[C@H]2c2ccc(Cl)c(Cl)c2)cc1	FAS-TE inh 55 | FAS-TE inh conf inactive
CC(=O)NCCn1c(SCc2cccc([N+](=O)[O-])c2)nc2ccccc2c1=O	FAS-TE inh 53 | FAS-TE inh conf inactive
O=C(CCNC(=O)c1ccc(Br)cc1)NC1CCCCCC1	none
CN(Cc1ccccc1)C(=O)COC(=O)c1cc(Cl)nc(Cl)c1	FAS-TE inh 51 | FAS-TE inh conf 64
O=C(O)c1ccc(Cl)cc1NC(=O)C1CCN(S(=O)(=O)c2cccs2)CC1	none
Cc1ccc2nc(-c3ccc4c(c3)OCCO4)cn2c1	none
Cc1ccc2c(c1)NC(=O)[C@@]1(C)[C@@H](c3ccccc3)[C@H]3COc4ccccc4[C@@H]3N1C2=O	FAS-TE inh 68 | FAS-TE inh conf inactive
CCCCNC(=O)C[C@@H]1C[C@@]2(C(=O)OC)CCCCC=C2N(Cc2ccc(Cl)cc2Cl)C1=O	none (no result: DAGLB inh)
N=c1n(Cc2ccc(Cl)cc2)c2ccccc2n1CC(O)COc1ccccc1 (centres undefined)	none
N#Cc1sc(C(N)=O)c(-c2ccccc2)c1-c1ccccc1	none
COc1cccc(C(=O)N2CCC[C@@H]2C(=O)N2CCC[C@@H]2C(=O)NCc2ccccc2Cl)c1	none (no result: DAGLB inh)
Cc1ccc(SCc2cc(-c3ccc(Cl)cc3)no2)cc1	none
Cc1ccc(Nc2nc(C)cc(C)c2C#N)c(C)c1	none
C/C(=N\Nc1nc(Cl)c(Cl)cc1Cl)c1ccc(S(=O)(=O)NCc2ccco2)cc1	FAS-TE inh 52.0 | FAS-TE inh conf inactive
O=C1c2cccc(OCC(=O)N3N=C(c4cccs4)CC3c3ccc(F)cc3)c2CCN1Cc1cccnc1 (centres undefined)	none
Cc1ccc(NC(=O)C2COc3ccccc3O2)cc1 (centres undefined)	none
Cc1ccc2c(c1)[C@H]1[C@H](CO2)[C@H](c2ccccc2)[C@]2(C)C(=O)Nc3ccccc3C(=O)N12	FAS-TE inh 53 | FAS-TE inh conf inactive
O=C1N[C@@H](Cc2ccccc2)C(=O)N2[C@@H]3N(S(=O)(=O)c4ccccc4)c4ccccc4[C@]3(Br)C[C@@H]12	none
CCNC(=O)C1CCCN(C(=O)c2cccc(C(F)(F)F)c2)CC1 (centres undefined)	none (no result: DAGLB inh)

Screening results from PubChem BioAssay.
